Experiment [1] in a line: Tested for activation of Glutamate decarboxylase; the ratio of Vmax in the presence of activators to the Vmax in the absence of activators at a concentration of 2.5 mM. The method, boiled down: (§1)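 Purified GAD (57 µg; sp act. 7.8 nmol/min·mg), 50 mM potassium phosphate pH 7.2, 37 °C, 60 min. Substrate L-glutamate 0.5–0.10 mM spiked with [1-14C]-L-glutamate. Activator at 2.5–0.05 mM. Reaction quenched with 6 M H2SO4; released 14CO2 trapped in KOH center well and counted. Vmax taken from 1/dpm vs 1/[glutamate] plots. Activation is Vmax(+activator)/Vmax(none) ×100%.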

Experiment [2] can be described thus: Tested for activation of Glutamate decarboxylase; the ratio of Vmax in the presence of activators to the Vmax in the absence of activators at a concentration of 250 uM. The method, boiled down: as §1
Experiment [3] can be described thus: Tested for activation of Glutamate decarboxylase; the ratio of Vmax in the presence of activators to the Vmax in the absence of activators at a concentration of 1.0 mM. The method, boiled down: as §1
A short description of experiment [4]: Compound was tested for anticonvulsant activity in Mice by iv administration at the dose of 100 mg/kg. It is filed as functional, Mus musculus. The method, boiled down: (§2)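 Male CF-1 mice (20-28 g), compound given iv. 120 min later, low-intensity corneal electroshock (17 mA base-to-peak sinusoidal, 0.2 s). Protection was scored as prevention of hindlimb tonic extensor seizure and reported as number protected/number tested.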

Experiment [5] in a line: Compound was tested for activation of Glutamate decarboxylase which is the ratio of Vmax in the presence of activators to the Vmax in the absence of activators at a concentration of 100 uM. The method, boiled down:
as §1

The nature of experiment [6]: Compound was tested for activation of Glutamate decarboxylase which is the ratio of Vmax in the presence of activators to the Vmax in the absence of activators at a concentration of 500 uM. The procedure, abridged: as §1
Experiment [7] is described as follows: Compound was tested for activation of Glutamate decarboxylase which is the ratio of Vmax in the presence of activators to the Vmax in the absence of activators at a concentration of 50 uM. The method, boiled down:
as §1

The nature of experiment [8]: Compound was tested for anticonvulsant activity in Mice by iv administration at the dose of 14.4 mg/kg; 9/10. Format: functional, Mus musculus. The method, boiled down: as §2
Experiment [9] is described as follows: Compound was tested for anticonvulsant activity in Mice by iv administration at the dose of 100 mg/kg; 3/5. Format: functional, Mus musculus. The procedure, abridged: as §2
A short description of experiment [10]: Compound was tested for anticonvulsant activity in Mice by iv administration at the dose of 100 mg/kg. It is filed as functional, Mus musculus. The procedure, abridged: as §2
Experiment [11] can be described thus: Compound was tested for anticonvulsant activity in Mice by iv administration at the dose of 100 mg/kg; 5/10. It is filed as functional, Mus musculus. The procedure, abridged: as §2
Experiment [12] in a line: Compound was tested for anticonvulsant activity in Mice by iv administration at the dose of 100 mg/kg; 2/10. Format: functional, Mus musculus. The procedure, abridged:
as §2

A short description of experiment [13]: Compound was tested for anticonvulsant activity in Mice by iv administration at the dose of 30 mg/kg; 2/10. Format: functional, Mus musculus. The method, boiled down:
as §2

A short description of experiment [14]: Compound was tested for anticonvulsant activity in Mice by iv administration at the dose of 100 mg/kg; 4/10. Format: functional, Mus musculus. The procedure, abridged:
as §2

Experiment [15] can be described thus: Compound was tested for anticonvulsant activity in Mice by iv administration at the dose of 100 mg/kg; 6/10. It is filed as functional, Mus musculus. The method, boiled down: as §2
A short description of experiment [16]: Compound was tested for anticonvulsant activity in Mice by iv administration at the dose of 100 mg/kg; 0/10. Format: functional, Mus musculus. The procedure, abridged: as §2

The values below come from ChEMBL document CHEMBL1125596, “3-Alkyl-4-aminobutyric acids: the first class of anticonvulsant agents that activates L-glutamic acid decarboxylase” (1991).

Consider `NCC(CC(=O)O)C1CCCCC1` (stereo not drawn), for which the figures for the Activity in experiment [1], in experiment [2] and in experiment [3] were 125, 100 and 100, respectively.

As to `NCC1(CC(=O)O)CCCCC1`, the Activity came out at 178 in [1], 105 in experiment [2] and 145 in [3].

Take `CC(C)(CN)CC(=O)O`: the Activity stood at 174 in [1], 109 in experiment [2] and 125 in experiment [3]. Further, the “No. of animals protected” value in [4] was 8.

Regarding `CC(CN)CC(=O)O` (stereo not drawn), the Activity in [5] is 118; in experiment [6] it was 142; in [7] it was 107; in experiment [1], 239; in experiment [2], 128; in experiment [3], 168. Besides, the “No. of animals protected” value in experiment [4] stood at 3.

For `CC(C)CC(CN)CC(=O)O` (stereo not drawn), the Activity in experiment [2] was 109. Further, the “No. of animals protected” value in experiment [8] was 9.

For the compound `CCCCCNCC(N)=O`, the Activity in [1] was found to be 230; in experiment [2], 126; in experiment [3] it was 170.

Consider `CCCC(CN)CC(=O)O` (stereo not drawn), for which the results for the Activity in [1], in experiment [2] and in experiment [3] were 156, 105 and 112, respectively. For the same compound, in experiment [9], the “No. of animals protected” value is recorded as 3.

As to `CCCC(CCC)C(=O)O`, the Activity in [5] turned out to be 115; in [6] it was 124; in [1], 207; in experiment [3], 138.

With `C[C@@H](CN)CC(=O)O`, the Activity in experiment [5] was 128; in [6], 185; in experiment [1], 327; in experiment [3] it was 202. In addition, the “No. of animals protected” value in experiment [10] amounted to 5.

On to `CC(C)(C)C(CN)CC(=O)O` (stereo not drawn), for which the Activity in experiment [5] came to 117; in experiment [6], 147; in experiment [1], 295; in [3], 174. Further, in experiment [11], the “No. of animals protected” value turned out to be 5.

With `CCCCC(CN)CC(=O)O` (stereo not drawn), the Activity stood at 178 in experiment [1], 105 in experiment [2] and 117 in experiment [3]. For the same compound, in [12], the “No. of animals protected” value was 2.

As for `CCC(C)C(CN)CC(=O)O` (stereo not drawn), the “No. of animals protected” value in experiment [13] worked out at 2. The Activity in experiment [1] stood at 169; in experiment [2], 105; in [3], 119.

For the compound `C[C@H](CN)CC(=O)O`, the Activity came to 170 in experiment [1], 103 in experiment [2] and 118 in experiment [3]. Moreover, in experiment [4], the “No. of animals protected” value stood at 5.

Take `CC(C)(C)CC(CN)CC(=O)O` (stereo not drawn): the “No. of animals protected” value in experiment [14] was determined as 4. Besides, the Activity in experiment [1] turned out to be 279; in [2] it was 130; in [3] it was 181.

On to `CC(C)C(CN)CC(=O)O` (stereo not drawn), for which the Activity came to 140 in experiment [1], 104 in experiment [2] and 108 in experiment [3]. Also, the “No. of animals protected” value in experiment [15] was 6.

Take `CC(C)CCC(CN)CC(=O)O` (stereo not drawn): the “No. of animals protected” value in [16] was 0. Further, the Activity amounted to 142 in experiment [1], 109 in [2] and 118 in experiment [3].

On to `CCC(CN)CC(=O)O` (stereo not drawn), for which the Activity worked out at 172 in experiment [1], 108 in experiment [2] and 128 in experiment [3]. Moreover, the “No. of animals protected” value in [4] was 5.
